These results are taken from ChEMBL document CHEMBL1140079, “Discovery of orally bioavailable cathepsin S inhibitors for the reversal of neuropathic pain” (J Med Chem, 2008).

Data set [1] has as its target T1, Cathepsin K (Homo sapiens, UniProt P43235).
T1 sequence (P43235 whole entry): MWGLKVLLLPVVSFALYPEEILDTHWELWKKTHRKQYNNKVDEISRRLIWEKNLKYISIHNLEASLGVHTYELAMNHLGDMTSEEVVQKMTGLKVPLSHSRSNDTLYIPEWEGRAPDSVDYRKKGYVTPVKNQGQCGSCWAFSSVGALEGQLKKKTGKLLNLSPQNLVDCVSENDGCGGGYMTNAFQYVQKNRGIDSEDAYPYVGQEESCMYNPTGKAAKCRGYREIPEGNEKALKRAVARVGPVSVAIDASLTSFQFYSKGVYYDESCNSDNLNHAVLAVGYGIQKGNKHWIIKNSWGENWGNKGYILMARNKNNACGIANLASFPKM
Briefly: Inhibition of human recombinant cathepsin K by fluorescence assay. The method, boiled down:
(§1)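 Recombinant human enzymes in a fluorescence assay; substrate Z-Phe-Arg-MCA for cathepsins K and L, Z-Leu-Leu-Arg-MCA for cathepsin S. Means of two experiments, each run in duplicate; individual points within a 2-fold range of each other.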

Data set [2] deals with Procathepsin L (Homo sapiens, UniProt P07711). Briefly: Inhibition of human recombinant cathepsin L by fluorescence assay. The method, boiled down: as §1
The nature of data set [3]: Plasma clearance in Sprague-Dawley rat at 1 mg/kg, iv and 3 mg/kg, po by LC/MS analysis. The class given is ADME, organism-based. The method, boiled down: (§2)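 Male Sprague-Dawley rats dosed orally at 3 mg/kg as a suspension and intravenously at 1 mg/kg as a bolus. Plasma levels quantified by LC/MS. Oral AUC and Cmax dose-normalized to 1 mg/kg. Means ± SD of three individual experiments.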

A short description of data set [4]: Terminal elimination half life in Sprague-Dawley rat at 1 mg/kg, iv by LC/MS analysis. The class given is ADME, organism-based. More on the design: dose 1 mg/kg, route intravenous. The conditions noted are these: in vivo. The method, boiled down:
as §2

A short description of data set [5]: Bioavailability in Sprague-Dawley rat at 1 mg/kg, iv and 3 mg/kg, po by LC/MS analysis. It is filed as ADME, organism-based. The conditions noted are these: in vivo. Put shortly:
as §2

The nature of data set [6]: Cmax in Sprague-Dawley rat at 3 mg/kg, po by LC/MS analysis. The class given is ADME, organism-based. More on the design: dose 3 mg/kg, route oral. The conditions noted are these: in vivo. The method, boiled down:
as §2

Data set [7] can be described thus: Volume of distribution in Sprague-Dawley rat at 1 mg/kg, iv and 3 mg/kg, po by LC/MS analysis. The class given is ADME, organism-based. Conditions: in vivo. Put shortly:
as §2

Data set [8] in a line: Inhibition of rat cathepsin S glycine 137 mutant by fluorescence assay. Put shortly:
(§3)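 Recombinant rat cathepsins K, L, S (137Gly and 137Cys forms) and mouse cathepsin S in a fluorescence assay. Substrates: Z-Phe-Arg-MCA for K and L, Z-Leu-Leu-Arg-MCA for S. IC50 reported as means ± SD of three experiments.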

Data set [9] is described as follows: Inhibition of rat cathepsin S cysteine 137 mutant by fluorescence assay. Put shortly:
as §3

For data set [10], the target named is T2, Cathepsin K (Rattus norvegicus, UniProt O35186).
T2 sequence (O35186 whole entry): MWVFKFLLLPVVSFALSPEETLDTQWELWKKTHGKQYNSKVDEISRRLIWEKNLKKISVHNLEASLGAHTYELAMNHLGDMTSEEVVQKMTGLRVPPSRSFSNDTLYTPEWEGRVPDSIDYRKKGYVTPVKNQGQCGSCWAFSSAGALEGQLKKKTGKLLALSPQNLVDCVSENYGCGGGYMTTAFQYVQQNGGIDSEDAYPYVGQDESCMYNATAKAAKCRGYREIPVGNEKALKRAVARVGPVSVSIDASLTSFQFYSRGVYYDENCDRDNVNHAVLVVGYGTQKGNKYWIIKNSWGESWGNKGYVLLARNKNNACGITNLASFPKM
Put plainly: Inhibition of rat cathepsin K by fluorescence assay. The method, boiled down: as §3

The target in data set [11] is T3, Procathepsin L (Rattus norvegicus, UniProt P07154).
T3 sequence (P07154 whole entry): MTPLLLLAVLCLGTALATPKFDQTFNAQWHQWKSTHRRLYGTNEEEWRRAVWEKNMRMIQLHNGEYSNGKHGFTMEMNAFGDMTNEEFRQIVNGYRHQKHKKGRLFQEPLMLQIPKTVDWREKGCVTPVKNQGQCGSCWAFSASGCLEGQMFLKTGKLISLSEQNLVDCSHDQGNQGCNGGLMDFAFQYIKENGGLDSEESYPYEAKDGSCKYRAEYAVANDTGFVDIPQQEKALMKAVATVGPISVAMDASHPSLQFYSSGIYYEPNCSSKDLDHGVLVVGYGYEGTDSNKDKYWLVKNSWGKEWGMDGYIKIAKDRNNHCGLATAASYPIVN
Briefly: Inhibition of rat cathepsin L by fluorescence assay. The method, boiled down:
as §3

Data set [12] has as its target Cathepsin S (Mus musculus, UniProt O70370). Put plainly: Inhibition of mouse cathepsin S by fluorescence assay. The method, boiled down: as §3
Data set [13] is filed under the species Rattus norvegicus. Put plainly: Selectivity for rat cathepsin S glycine 137 mutant over rat cathepsin K. The method, boiled down: (§4)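 Recombinant rat cathepsins in a fluorescence assay with MCA substrates: Z-Leu-Leu-Arg-MCA for cathepsin S (137Gly form), Z-Phe-Arg-MCA for K and L, and Z-Arg-Arg-MCA for B. IC50 values were taken as means ± SD of three experiments, and selectivity was compared from the IC50 values against the S enzyme and each other cathepsin.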

The species named for data set [14] is Rattus norvegicus. Briefly: Selectivity for rat cathepsin S glycine 137 mutant over rat cathepsin L. Put shortly: as §4
For data set [15], the species on record is Rattus norvegicus. Briefly: Selectivity for rat cathepsin S glycine 137 mutant over rat cathepsin B. The method, boiled down:
as §4

For data set [16], the target named is Cathepsin S (Homo sapiens, UniProt P25774). Put plainly: Inhibition of human recombinant cathepsin S by fluorescence assay. The method, boiled down: as §1
Data set [17] has as its target Cathepsin S (Mus musculus) (UniProt O70370). Briefly: Inhibition of cathepsin S-mediated proteolytic cleavage of MHC2 associated invariant chain in mouse splenocytes assessed as induction of accumulation of lip10. It is filed as cell-based.
Data set [18] concerns Rattus norvegicus. Briefly: Reversal of neuropathic mechanical hyperalgesia in Wistar rat sciatic nerve ligation model assessed as paw withdrawal threshold at 30 mg/kg, po administered twice daily for 5 days after 3 hrs. The class given is functional. The method, boiled down:
(§5)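 Partial sciatic nerve ligation in Wistar rats genotyped as 137Gly cathepsin S, with established mechanical hyperalgesia. Oral dosing in 0.5% methylcellulose/water; repeat regimen twice daily for 5 days, paw withdrawal thresholds 3 h post-dose. 6 animals/group; % reversal of hyperalgesia, mean ± SEM; ANOVA with Tukey's HSD versus vehicle.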

The next data set addresses T4, Cytochrome P450 1A2 (Homo sapiens, UniProt P05177).
T4 sequence (P05177 whole entry): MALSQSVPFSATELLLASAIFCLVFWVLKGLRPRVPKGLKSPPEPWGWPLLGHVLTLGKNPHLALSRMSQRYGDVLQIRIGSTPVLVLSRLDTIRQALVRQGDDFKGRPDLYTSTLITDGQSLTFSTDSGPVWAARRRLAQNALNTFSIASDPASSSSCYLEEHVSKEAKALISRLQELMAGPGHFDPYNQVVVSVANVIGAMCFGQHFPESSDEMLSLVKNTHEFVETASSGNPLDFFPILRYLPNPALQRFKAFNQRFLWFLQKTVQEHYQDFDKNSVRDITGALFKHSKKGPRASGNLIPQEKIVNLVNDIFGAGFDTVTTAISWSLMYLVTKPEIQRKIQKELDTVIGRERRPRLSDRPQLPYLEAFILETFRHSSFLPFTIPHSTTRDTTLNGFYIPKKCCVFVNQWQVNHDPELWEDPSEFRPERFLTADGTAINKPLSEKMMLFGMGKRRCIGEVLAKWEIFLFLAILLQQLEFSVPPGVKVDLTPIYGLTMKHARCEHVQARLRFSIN
Put plainly: Inhibition of CYP1A2 at 10 uM. It is filed as ADME. The method, boiled down:
(§6)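 Tested against a panel of cytochrome P450 enzymes at a maximum concentration of 10 µM.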

The next data set addresses Cytochrome P450 2C9 (Homo sapiens, UniProt P11712). Put plainly: Inhibition of CYP2C9 at 10 uM. It is filed as ADME. The method, boiled down:
as §6

Another data set has as its target Cytochrome P450 2C19 (Homo sapiens, UniProt P33261). Put plainly: Inhibition of CYP2C19 at 10 uM. The class given is ADME. The method, boiled down: as §6
The next data set addresses Cytochrome P450 2D6 (Homo sapiens, UniProt P10635). Put plainly: Inhibition of CYP2D6 at 10 uM. It is filed as ADME. The method, boiled down: as §6
In another data set the target is Cytochrome P450 3A4 (Homo sapiens, UniProt P08684). Briefly: Inhibition of CYP3A4 at 10 uM. It is filed as ADME. Put shortly: as §6
The nature of data set [19]: Genotoxicity in liver S9 fraction by Ames test. It is filed as toxicity, subcellular. The method, boiled down:
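Standard Ames test run with liver S9 enzyme.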

Data set [20] deals with Rattus norvegicus. Briefly: Reversal of neuropathic mechanical hyperalgesia in Wistar rat sciatic nerve ligation model with cathepsin S glycine 137 mutation at 100 mg/kg, po. The class given is functional. Put shortly:
as §5

The term IC50 denotes the concentration that gives 50% inhibition. In general, half-life refers to how long it takes for the measured level to halve. A low value points to rapid decline. A word on the bioavailability: it is dose-corrected exposure relative to a reference, in per cent. Lower therefore signals poor availability. As a reminder, the Cmax is the peak of the concentration-time curve.

Chain of Cathepsin S (Homo sapiens, UniProt P25774) (P25774 whole entry): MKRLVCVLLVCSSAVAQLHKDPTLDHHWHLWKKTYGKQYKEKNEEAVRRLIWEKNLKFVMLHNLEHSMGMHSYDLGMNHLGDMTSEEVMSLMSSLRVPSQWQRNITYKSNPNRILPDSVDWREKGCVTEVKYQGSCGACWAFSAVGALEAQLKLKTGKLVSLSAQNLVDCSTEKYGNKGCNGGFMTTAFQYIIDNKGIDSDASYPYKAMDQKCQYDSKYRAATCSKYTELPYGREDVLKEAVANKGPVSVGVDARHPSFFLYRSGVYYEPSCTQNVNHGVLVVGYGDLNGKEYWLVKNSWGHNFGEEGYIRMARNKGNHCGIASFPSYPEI
Chain of Procathepsin L (Homo sapiens, UniProt P07711) (P07711 whole entry): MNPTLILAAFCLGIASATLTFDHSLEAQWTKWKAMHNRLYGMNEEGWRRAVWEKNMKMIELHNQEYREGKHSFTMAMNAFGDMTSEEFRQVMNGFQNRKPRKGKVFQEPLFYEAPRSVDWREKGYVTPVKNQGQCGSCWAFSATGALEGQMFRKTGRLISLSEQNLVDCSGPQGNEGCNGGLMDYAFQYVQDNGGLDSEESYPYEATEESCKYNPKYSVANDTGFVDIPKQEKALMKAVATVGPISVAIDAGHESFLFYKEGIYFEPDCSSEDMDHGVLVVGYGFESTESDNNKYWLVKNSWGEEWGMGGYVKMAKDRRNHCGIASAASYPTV
Chain of Cytochrome P450 2C19 (P33261 whole entry): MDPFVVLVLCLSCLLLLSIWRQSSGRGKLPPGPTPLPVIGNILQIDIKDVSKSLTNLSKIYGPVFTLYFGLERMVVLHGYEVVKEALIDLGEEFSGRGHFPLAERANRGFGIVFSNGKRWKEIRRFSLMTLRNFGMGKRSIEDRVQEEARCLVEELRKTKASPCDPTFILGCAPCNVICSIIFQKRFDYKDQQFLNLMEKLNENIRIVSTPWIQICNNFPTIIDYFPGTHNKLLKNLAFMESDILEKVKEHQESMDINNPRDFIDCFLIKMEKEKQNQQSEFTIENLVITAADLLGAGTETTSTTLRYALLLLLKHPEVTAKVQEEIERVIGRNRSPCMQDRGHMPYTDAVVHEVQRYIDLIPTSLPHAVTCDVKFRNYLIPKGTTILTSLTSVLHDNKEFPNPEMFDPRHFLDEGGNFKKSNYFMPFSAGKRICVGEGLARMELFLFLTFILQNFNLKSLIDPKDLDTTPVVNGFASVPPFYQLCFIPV
Chain of Cytochrome P450 2C9 (P11712 whole entry): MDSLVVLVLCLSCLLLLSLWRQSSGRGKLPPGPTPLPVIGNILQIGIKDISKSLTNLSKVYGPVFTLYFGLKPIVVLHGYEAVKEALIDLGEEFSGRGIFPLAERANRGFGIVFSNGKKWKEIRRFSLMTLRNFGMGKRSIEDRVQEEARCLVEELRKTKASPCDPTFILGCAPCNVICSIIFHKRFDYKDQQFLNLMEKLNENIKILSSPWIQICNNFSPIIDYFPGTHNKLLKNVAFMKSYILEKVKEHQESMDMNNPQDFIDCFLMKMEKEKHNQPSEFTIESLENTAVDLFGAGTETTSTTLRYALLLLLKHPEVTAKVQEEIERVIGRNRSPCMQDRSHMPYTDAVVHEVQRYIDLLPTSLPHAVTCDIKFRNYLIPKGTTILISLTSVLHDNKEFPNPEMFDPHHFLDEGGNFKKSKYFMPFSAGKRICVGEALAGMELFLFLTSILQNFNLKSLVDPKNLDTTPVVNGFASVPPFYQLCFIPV
Chain of Cytochrome P450 2D6 (P10635 whole entry): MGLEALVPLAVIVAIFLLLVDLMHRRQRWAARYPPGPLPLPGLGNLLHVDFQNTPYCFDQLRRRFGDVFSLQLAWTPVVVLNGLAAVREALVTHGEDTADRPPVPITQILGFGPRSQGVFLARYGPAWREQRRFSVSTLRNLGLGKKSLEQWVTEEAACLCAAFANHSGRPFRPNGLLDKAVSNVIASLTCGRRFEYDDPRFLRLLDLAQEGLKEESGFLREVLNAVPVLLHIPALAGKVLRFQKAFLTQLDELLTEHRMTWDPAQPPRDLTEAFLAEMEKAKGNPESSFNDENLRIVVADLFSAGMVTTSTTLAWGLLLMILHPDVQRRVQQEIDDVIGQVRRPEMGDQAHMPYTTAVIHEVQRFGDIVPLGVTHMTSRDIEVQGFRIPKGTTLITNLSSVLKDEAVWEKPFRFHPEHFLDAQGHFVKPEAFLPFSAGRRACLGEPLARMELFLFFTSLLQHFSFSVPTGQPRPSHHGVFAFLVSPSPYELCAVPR
Chain of Cytochrome P450 3A4 (P08684 whole entry): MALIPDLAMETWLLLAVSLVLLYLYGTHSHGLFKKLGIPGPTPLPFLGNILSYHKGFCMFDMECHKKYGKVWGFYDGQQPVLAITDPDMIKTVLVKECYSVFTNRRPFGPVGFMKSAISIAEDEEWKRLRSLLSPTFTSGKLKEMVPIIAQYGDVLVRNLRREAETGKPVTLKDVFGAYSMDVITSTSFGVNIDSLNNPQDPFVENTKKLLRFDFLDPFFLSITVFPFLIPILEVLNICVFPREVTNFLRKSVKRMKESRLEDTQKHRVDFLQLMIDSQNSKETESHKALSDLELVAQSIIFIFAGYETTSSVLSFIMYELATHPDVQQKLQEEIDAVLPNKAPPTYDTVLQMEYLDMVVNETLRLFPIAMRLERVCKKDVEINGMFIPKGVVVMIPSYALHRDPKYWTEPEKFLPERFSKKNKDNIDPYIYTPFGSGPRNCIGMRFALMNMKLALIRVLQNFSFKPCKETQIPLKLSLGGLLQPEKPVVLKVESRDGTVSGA

On to `CC(=O)N1CCN(c2ccc(OCc3cc4cnc(C#N)nc4n3CCC3CCCCC3)cc2)CC1`, for which the IC50 at Cathepsin K [1] is 1650 nM; on Procathepsin L [2], 5200 nM; in data set [8], 10 nM; in data set [9], over 10000 nM; against Cathepsin K [10], over 10000 nM; against Procathepsin L [11], over 10000 nM. On Cathepsin S [12], this molecule showed an IC50 of 10 nM. The same molecule had a clearance in data set [3] of 65 mL/min/kg. The half-life in [4] was 1.1 h. Besides, the bioavailability in data set [5] amounted to 53%. The same molecule came in with a Cmax in data set [6] of 61 nM. The Vd in [7] was 5.6 L/kg. The Activity in the data set listed under Rattus norvegicus [13], in the data set filed under Rattus norvegicus [14] and in the data set filed under Rattus norvegicus [15] was over 100 in each case.
As for `CC(=O)N1CCN(c2ccc(OCc3cc4cnc(C#N)nc4n3CCC3CCCCCC3)cc2)CC1`, the IC50 was 50 nM at Cathepsin S [16], over 2000 nM on Cathepsin K [1] and over 2000 nM at Procathepsin L [2].
On to `CC(=O)N1CCN(c2ccc(OCc3cc4cnc(C#N)nc4n3CCc3ccc(Cl)cc3)cc2)CC1`, for which the figures for the IC50 at Cathepsin S [16], on Cathepsin K [1] and on Procathepsin L [2] were 17 nM, over 1000 nM and over 1000 nM, respectively.
For the molecule `CC(=O)N1CCCN(c2ccc(OCc3cc4cnc(C#N)nc4n3CCC3CCCCC3)cc2)CC1`, the IC50 on Cathepsin S [16] is 11 nM; on Cathepsin K [1] it was 290 nM; at Procathepsin L [2], over 1000 nM.
For `CC(=O)N1CCN(c2ccc(OCc3cc4cnc(C#N)nc4n3CCC3CCCCC3)cc2F)CC1` the same measures were 9 nM, over 1000 nM and over 1000 nM.
With `CC(=O)N1CCN(c2ccc(OCc3cc4cnc(C#N)nc4n3CCC3CCCCC3)c(F)c2)CC1`, the IC50 at Cathepsin S [16] was 18 nM; on Cathepsin K [1], 5900 nM; on Procathepsin L [2], 6800 nM; in data set [8], 12 nM; in [9] it was over 10000 nM; on Cathepsin K [10], over 10000 nM. Moreover, the IC50 at Procathepsin L [11] is over 10000 nM; on Cathepsin S [12], 14 nM. Moreover, the Activity entry in data set [17] is “Dose-dependent effect”; in the data set filed under Rattus norvegicus [13] it was over 100; in the data set filed under Rattus norvegicus [14], over 100; in the data set listed under Rattus norvegicus [15], over 100; with Rattus norvegicus [18], 63%; on Cytochrome P450 1A2, “Not Active”. The Activity result on Cytochrome P450 2C9 is “Not Active”; on Cytochrome P450 2C19, “Not Active”; on Cytochrome P450 2D6, “Not Active”; on Cytochrome P450 3A4, “Not Active”; in data set [19] it was “Non-toxic”; with Rattus norvegicus [20], 54%. In data set [3], this molecule had a clearance of 45 mL/min/kg. In data set [4], the half-life was 1.7 h. The bioavailability in data set [5] came out at 24%. In data set [6], the Cmax was 30 nM. Besides, in [7], the Vd was determined as 5.7 L/kg.
Regarding `CC(=O)N1CCN(c2ccc(OCc3cc4cnc(C#N)nc4n3CCC3CCCC3)cc2)CC1`, the IC50 on Cathepsin S [16] is 5 nM; on Cathepsin K [1], 79 nM; at Procathepsin L [2], 2300 nM.
